These results are taken from ChEMBL document CHEMBL3120079, “NF-κB inhibitors from Eurycoma longifolia” (J Nat Prod, 2014).

Structures are written as SMILES. pIC50: −log10 of the molar value. ≈ marks a conversion by molar mass, not a printed value. Calls of active or inactive are those of the source.

In general, pIC50 refers to the negative decadic logarithm of the IC50, by convention in mol/L. The term inhibition denotes the percentage by which the read-out fell short of the control. The term LD50 denotes the dose expected to kill half of the subjects tested.

Data set [1] is described as follows: (§1) Inhibition of NF-kappaB activity in TNF-alpha stimulated human HEK-293/NF-kB-luc cells incubated for 30 mins prior to TNF-alpha challenge for 4 hrs by luciferase reporter gene assay. The settings on record: for pIC50: Homo sapiens, HEK293, read-out: IC50. The essentials:
(§2)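 HEK293/NF-κB-luc cells were prestained with 2 μM CMFDA for 1 h, reseeded at 4 × 10^4 cells/well overnight in phenol red-free, serum-free DMEM, pretreated 30 min with compound or 0.1% DMSO vehicle, then stimulated with TNF-α 2 ng/mL for 4 h. Lysates were read for firefly luciferase, normalized to CMFDA fluorescence for cell number. Screen at 30 μM; IC50 determined for selected compounds.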
In general terms: Reporter assays use an easily measured gene product as a stand-in for the process of interest.

The test system of the next data set is HEK293. Kind of data set: Growth inhibition of TNF-alpha stimulated human HEK-293/NF-kB-luc cells assessed as cell viability at 30 uM incubated for 30 mins prior to TNF-alpha challenge for 4 hrs by CellTracker Green CMFDA staining. It counts as cell-based. The settings on record: hek293, 4 h. The method, boiled down: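 Cells loaded 1 h with 2 μM CellTracker Green CMFDA in serum-free medium, reseeded at 4 × 10^4 cells/well overnight in phenol red-free, FBS-free DMEM. Pretreated with test compound or vehicle (0.1% DMSO) for 30 min, then TNF-α 2 ng/mL for 4 h. After lysis, CMFDA fluorescence was compared with vehicle-treated cells.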

For data set [2], the species on record is Homo sapiens. Kind of data set: Inhibition of NF-kappaB activity in TNF-alpha stimulated human HEK-293/NF-kB-luc cells at 30 uM incubated for 30 mins prior to TNF-alpha challenge for 4 hrs by luciferase reporter gene assay. The method, boiled down:
as §2

The species named for data set [3] is Homo sapiens. The data set is described as §1. The method, boiled down:
as §2

Data set [4] can be described thus: Toxicity against brine shrimp. The settings on record: artemia, in vivo; read-out: LD50 (the source's name). It counts as organism-based.
Data set [5] can be described thus: Acute toxicity in po dosed mouse. It counts as organism-based. The settings on record: in vivo.

On to `C=C1C(=O)O[C@@H]2C3O[C@]3(C)CC/C=C(\C)CC[C@@H]12` (stereo partly drawn), for which the pIC50 in data set [1] is 5.82. The Activity entry with HEK293 is “Non-toxic”.

Regarding `COC(=O)c1nccc2c1[nH]c1ccccc12`, the pIC50 in data set [1] was 4.53. Moreover, the inhibition in the data set listed under Homo sapiens [2] was over 50%. The Activity result in the data set on HEK293 is on record as “Non-toxic”.

As for `COc1cc2ccc(=O)oc2c(O)c1OC`, in the data set listed under Homo sapiens [3], the inhibition entry was “inactive”. Besides, in the data set with HEK293, the Activity result was “Non-toxic”.

`CC1=CC(=O)[C@@H](O)[C@]2(C)[C@H]3C(=O)[C@H](O)[C@H](C)[C@@H]4CC(=O)O[C@H](C[C@@H]12)[C@]34C`: in data set [1], the pIC50 was 5.72. Further, the inhibition in the data set filed under Homo sapiens [2] is over 50%. The Activity result with HEK293 is listed as “Non-toxic”.

As for `COc1c(O)c2nccc3c4ccccc4n(c1=O)c23` [PICRASIDINE Q], the inhibition result in the data set listed under Homo sapiens [2] was “inactive”. For the same compound, the Activity entry with HEK293 is “Non-toxic”.

`O=C(O)c1ccc(O)c(-c2cc(C(=O)O)ccc2O)c1`: in the data set listed under Homo sapiens [3], the inhibition entry is “inactive”.

On to `COc1ccc2c3ccnc4ccc(=O)n(c2c1)c43`, for which the pIC50 in data set [1] is 5.13. The compound also showed an inhibition in the data set filed under Homo sapiens [2] of over 50%. Also, in the data set on HEK293, the Activity result is listed as “Non-toxic”.

In the case of `CC1=CC(=O)[C@@]2(C)C1=CC(=O)[C@]1(C)[C@@H]2[C@@H](O)[C@@H]2OC(=O)[C@H]1[C@H]2C` [LAURYCOLACTONE B], the IC50 result in data set [1] is “Not Active”. The Activity entry in the data set on HEK293 is listed as “Non-toxic”.

As to `COc1cc(C(=O)O)ccc1O`, the inhibition result in the data set listed under Homo sapiens [3] is “inactive”.

For the compound `CC1=CC(=O)[C@@H](O)[C@]2(C)[C@H]3[C@@H](O)[C@H](O)[C@H](C)[C@]4(O)[C@@H](O)C(=O)O[C@H](C[C@@H]12)[C@]34C`, in data set [4], the LC50 was 324 µg/mL (≈ 816 µM). Besides, the negative logarithm of the IC50 (pIC50) in data set [1] is 6.00. This compound had an inhibition in the data set listed under Homo sapiens [2] of over 50%. Moreover, the Activity result with HEK293 is recorded as “Non-toxic”.

For the compound `CC1=CC(=O)[C@@H](O)[C@]2(C)[C@H]3[C@@]4(O)OC[C@@]35[C@@H](C[C@@H]12)OC(=O)[C@H](O)[C@@]5(O)[C@@H](C)[C@H]4O`, the LC50 in data set [4] turned out to be 10.3 µg/mL (≈ 25.1 µM). Besides, the pIC50 in data set [1] is 6.15. For the same compound, the inhibition in the data set filed under Homo sapiens [2] is over 50%. In the data set with HEK293, the Activity result is “Non-toxic”.

In the case of `COc1ccc(-c2oc3c(OC)c(OC)c(OC)c(OC)c3c(=O)c2OC)cc1OC` [3,5,6,7,8,3',4'-HEPTAMETHOXYFLAVONE], the pIC50 in data set [1] is 4.63. This compound also showed an inhibition in the data set listed under Homo sapiens [2] of over 50%. In the data set on HEK293, the Activity entry is recorded as “Non-toxic”.

Turning to `O=c1ccc2nccc3c4ccc(O[C@@H]5O[C@H](CO)[C@@H](O)[C@H](O)[C@H]5O)cc4n1c23`, the inhibition result in the data set listed under Homo sapiens [2] was “inactive”. Further, the Activity result with HEK293 is reported as “Non-toxic”.

With `COc1cc(C(=O)O)cc(OC)c1O`, in the data set listed under Homo sapiens [3], the inhibition entry is “inactive”.

On to `O=c1ccc2nccc3c4ccc(O)cc4n1c23`, for which, in data set [1], the pIC50 was 5.42. In the data set filed under Homo sapiens [2], this compound displayed an inhibition of over 50%. For the same compound, the Activity result in the data set on HEK293 was “Non-toxic”.

As to `C=C1[C@@H](O)[C@@]2(O)OC[C@]34[C@H]2[C@@]2(C)[C@H](O)C(=O)C=C(C)[C@@H]2C[C@H]3OC(=O)[C@H](O)[C@@]14O` [EURYCOMANONE], the median lethal dose (LD50) in data set [5] worked out at 50 mg/kg. In data set [4], the LC50 amounted to 3.5 µg/mL (≈ 8.57 µM). Besides, the pIC50 in data set [1] was 5.62. The inhibition in the data set listed under Homo sapiens [2] was over 50%. For the same compound, the Activity entry with HEK293 is given as “Non-toxic”.

For `CC1=C[C@H](O)[C@@H](O)[C@@]2(C)[C@H]1CC(=O)[C@@]1(C)[C@H]3C(=O)O[C@H]([C@@H]3C)[C@H](O)[C@@H]12` [EURYCOLACTONE E], the pIC50 in data set [1] was 5.42. The inhibition in the data set listed under Homo sapiens [2] was over 50%. Moreover, the Activity entry in the data set with HEK293 is “Non-toxic”.

Take `CC1=CC(=O)[C@@H](O)[C@@]2(C)C1=CC(=O)[C@]1(C)[C@@H]2[C@@H](O)[C@@H]2OC(=O)[C@H]1[C@H]2C`: in data set [1], the pIC50 was 5.21. The same compound displayed an inhibition in the data set filed under Homo sapiens [2] of over 50%. In addition, the Activity result with HEK293 is recorded as “Non-toxic”.

Regarding `CC(=O)O[C@@H](CC[C@@H](OC(C)=O)[C@]1(C)CC[C@H]([C@@](C)(O)CCC=C(C)C)O1)[C@@]1(C)CC[C@H]([C@@](C)(O)CCC=C(C)C)O1`, the inhibition result in the data set filed under Homo sapiens [3] is “inactive”. Moreover, the Activity entry in the data set with HEK293 is on record as “Non-toxic”.

Turning to `CC1=CC(=O)[C@@H](O)[C@]2(C)[C@H]3[C@@H](O)[C@@H]4OC(=O)[C@@H]([C@H]4C)[C@]3(C)[C@H](O)C[C@@H]12`, the pIC50 in data set [1] was 5.82. In the data set filed under Homo sapiens [2], this compound had an inhibition of over 50%. The Activity result in the data set on HEK293 is reported as “Non-toxic”.

In the case of `CC1=CC(=O)[C@]2(C)[C@H]3[C@@H](O)[C@@H]4OC(=O)[C@@H]([C@H]4C)[C@]3(C)C(=O)C[C@@H]12` [LAURYCOLACTONE A], the IC50 entry in data set [1] is reported as “Not Active”. In the data set on HEK293, the Activity entry is recorded as “Non-toxic”.

For `C[C@@H]1CC[C@]2(C(=O)O[C@@H]3O[C@H](CO)[C@@H](O)[C@H](O)[C@H]3O)CC[C@]3(C)C(=CC[C@@H]4[C@@]5(C)CC[C@H](O)[C@@](C)(CO)[C@@H]5CC[C@]43C)[C@@H]2[C@]1(C)O` [PEDUNCULOSIDE], the inhibition result in the data set listed under Homo sapiens [3] is “inactive”. Further, the Activity result with HEK293 is reported as “Non-toxic”.

`COc1cc2ccc(=O)oc2cc1O` [SCOPOLETIN]: the inhibition entry in the data set listed under Homo sapiens [3] is “inactive”. Further, in the data set with HEK293, the Activity result is “Non-toxic”.

As for `CC1=CC(=O)[C@@H](O)[C@@]2(C)[C@H]1CC(=O)[C@@]1(C)[C@H]3C(=O)O[C@H]([C@@H]3C)[C@H](O)[C@@H]12` [EURYCOMALACTONE], in data set [1], the pIC50 was 6.30. The same compound gave an inhibition in the data set filed under Homo sapiens [2] of over 50%. The Activity result in the data set with HEK293 is on record as “Non-toxic”.

`C[C@H]1[C@H]2OC(=O)[C@@H]1[C@]1(C)C(=O)C=C3[C@H](C)CC(=O)[C@@H](O)[C@]3(C)[C@H]1[C@H]2O`: the pIC50 in data set [1] was 4.74. For the same compound, in the data set listed under Homo sapiens [2], the inhibition is over 50%. The Activity result in the data set with HEK293 is on record as “Non-toxic”.

Consider `COc1cc(C=O)ccc1O`, for which the inhibition entry in the data set filed under Homo sapiens [3] was “inactive”.

Consider `COc1cc(C)c2c(=O)cc(C[C@H](C)O)oc2c1[C@@H]1O[C@H](CO)[C@@H](O)[C@H](O)[C@H]1OC(=O)/C=C/c1ccc(O)cc1`, for which the inhibition result in the data set listed under Homo sapiens [3] is “inactive”.

As for `COc1cc2c3ccnc4ccc(=O)n(c2cc1OC)c43.Cl`, the pIC50 in data set [1] is 4.71. Besides, the inhibition in the data set listed under Homo sapiens [2] is over 50%. Further, the Activity result in the data set on HEK293 is given as “Non-toxic”.

`CC1=CC(=O)[C@@H](O)[C@@]2(C)[C@H]1[C@@H](O)[C@H]1OC(=O)C3[C@@H](C)[C@H](O)[C@H](O)[C@H]2[C@]31C` (stereo partly drawn) [LONGILACTONE]: in data set [4], the LC50 worked out at 145 µg/mL (≈ 395 µM). Besides, the pIC50 in data set [1] is 5.33. In addition, the inhibition in the data set filed under Homo sapiens [2] is over 50%. The Activity result with HEK293 is given as “Non-toxic”.
